Data taken from ChEMBL document CHEMBL5705904 (N Engl J Med, 2016).
The source made the active and inactive calls. The calls are words filed in the database; no cut-off is given here.

Assays:
[1] = Terminal elimination half life in human at 400 mg, po administered for 8 days by LC-MS/MS analysis; type: ADME, organism-based; conditions: in vivo, time 8 day, read-out: LambdaZ (converted)
[2] = Apparent volume of distribution during terminal phase in human at 400 mg, po administered for 8 days by LC-MS/MS analysis; type: ADME, organism-based; conditions: in vivo, time 8 day, read-out: Vz/F
Procedure, shortened: (§1)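 Steady-state plasma sampling on cycle 1 day 8 in patients, predose and 0.25, 0.5, 0.75, 1, 2, 4 and 6 h post-dose, into lithium heparin. Plasma was stored at -80°C. Drug was quantified by validated LC-MS/MS against a stable labeled internal standard, using only values at or above LLOQ and nominal sampling times.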

[3] = Drug exposure in human administered for 6 hrs by LC-MS/MS analysis; type: ADME; conditions: po, dose 100-400 mg
[4] = Apparent volume of distribution during terminal phase in human at 100 mg, po BID administered for 8 days by LC-MS/MS analysis; type: ADME, organism-based; conditions: in vivo, time 8 day, read-out: Vz/F; procedure, shortened: as §1
[5] = Cmax in human at 400 mg, po administered for 8 days by LC-MS/MS analysis; type: ADME, organism-based; conditions: in vivo, time 8 day; procedure, shortened: as §1
[6] = Tmax in human at 250 mg, po administered for 8 days by LC-MS/MS analysis; type: ADME, organism-based; conditions: in vivo, time 8 day
Procedure, shortened: (§2)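 Patient plasma sampled on cycle 1 day 8 at predose and 0.25, 0.5, 0.75, 1, 2, 4 and 6 h post-dose, in lithium heparin. […] Tmax read directly from each individual's data; summarized descriptively.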

[7] = Apparent oral clearance in human at 400 mg, po administered for 8 days by LC-MS/MS analysis; type: ADME, organism-based; conditions: in vivo, time 8 day; procedure, shortened: as §1
[8] = Apparent oral clearance in human at 175 mg, po administered for 8 days by LC-MS/MS analysis; type: ADME, organism-based; conditions: in vivo, time 8 day; procedure, shortened: as §1
[9] = molecular target: Tyrosine-protein kinase Yes (Homo sapiens, UniProt P07947); assay: Inhibition of recombinant YES1 (unknown origin) […] by Z-Lyte assay
Procedure, shortened: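 Recombinant YES1 run in a Z'-LYTE assay. Compound preincubated with kinase for 1 h before ATP was added to start the reaction. IC50 derived from independent experiments run head-to-head with the comparator.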

[10] = AUC(0 to 12 hrs) in human at 100 mg, po BID administered for 8 days by LC-MS/MS analysis; type: ADME, organism-based; conditions: in vivo, time 8 day; procedure, shortened: as §1
[11] = AUC(0 to 6 hrs) in human at 400 mg, po administered for 8 days by LC-MS/MS analysis; type: ADME, organism-based; conditions: in vivo, time 8 day; procedure, shortened: as §1
[12] = AUC(0 to 6 hrs) in human at 250 mg, po administered for 8 days by LC-MS/MS analysis; type: ADME, organism-based; conditions: in vivo, time 8 day; procedure, shortened: as §1
[13] = molecular target: Tyrosine-protein kinase Lyn (Homo sapiens, UniProt P07948); assay: Inhibition of recombinant LYN (unknown origin) preincubated for 1 hr in presence of ATP by Z-Lyte assay
Procedure, shortened: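 Recombinant kinase activity was measured by Z'-LYTE with ATP at each enzyme's Km. Inhibitor came from a 10 mM DMSO stock and was tested at 10 concentrations. Compound was preincubated with kinase for 1 h before ATP addition started the reaction, for about 2 h total compound-kinase exposure. IC50 is from 2–3 independent experiments.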

[14] = Terminal elimination half life in human at 100 mg, po BID administered for 8 days by LC-MS/MS analysis; type: ADME, organism-based; conditions: in vivo, time 8 day, read-out: LambdaZ (converted)
[15] = Cmax in human at 100 mg, po BID administered for 8 days by LC-MS/MS analysis; type: ADME, organism-based; conditions: in vivo, time 8 day; procedure, shortened: as §1
[16] = Tmax in human at 100 mg, po administered for 8 days by LC-MS/MS analysis; type: ADME, organism-based; conditions: in vivo, time 8 day; procedure, shortened: as §2
[17] = AUC(0 to infinity) in human at 400 mg, po administered for 8 days by LC-MS/MS analysis; type: ADME, organism-based; conditions: in vivo, time 8 day; procedure, shortened: as §1
[18] = Half life in human at 250 mg, po administered for 8 days by LC-MS/MS analysis; type: ADME, organism-based; conditions: in vivo, time 8 day; procedure, shortened: as §1
[19] = Half life in human at 100 mg, po BID administered for 8 days by LC-MS/MS analysis; type: ADME, organism-based; conditions: in vivo, time 8 day; procedure, shortened: as §1
[20] = AUC(0 to 24 hrs) in human at 100 mg, po administered for 8 days by LC-MS/MS analysis; type: ADME, organism-based; conditions: in vivo, time 8 day; procedure, shortened: as §1
[21] = Tmax in human at 175 mg, po administered for 8 days by LC-MS/MS analysis; type: ADME, organism-based; conditions: in vivo, time 8 day; procedure, shortened: as §2
[22] = molecular target: Tyrosine-protein kinase BTK (Homo sapiens) (UniProt Q06187); conditions: Platelet, dose 25-1000 nM, time 30.0 min
[23] = Drug accumulation in human at 100 to 400 mg, po administered for 6 hrs by LC-MS/MS analysis; type: ADME, organism-based; conditions: in vivo, dose 100-400 mg
[24] = Terminal elimination half life in human at 250 mg, po administered for 8 days by LC-MS/MS analysis; type: ADME, organism-based; conditions: in vivo, time 8 day, read-out: LambdaZ (converted)
[25] = AUC(0 to 24 hrs) in human at 100 mg, po BID administered for 8 days by LC-MS/MS analysis; type: ADME, organism-based; conditions: in vivo, time 8 day; procedure, shortened: as §1
[26] = Apparent volume of distribution during terminal phase in human at 100 mg, po administered for 8 days by LC-MS/MS analysis; type: ADME, organism-based; conditions: in vivo, time 8 day, read-out: Vz/F; procedure, shortened: as §1
[27] = AUC(0 to 12 hrs) in human at 400 mg, po administered for 8 days by LC-MS/MS analysis; type: ADME, organism-based; conditions: in vivo, time 8 day; procedure, shortened: as §1
[28] = AUC(0 to 24 hrs) in human at 175 mg, po administered for 8 days by LC-MS/MS analysis; type: ADME, organism-based; conditions: in vivo, time 8 day; procedure, shortened: as §1
[29] = Apparent oral clearance in human at 100 mg, po BID administered for 8 days by LC-MS/MS analysis; type: ADME, organism-based; conditions: in vivo, time 8 day; procedure, shortened: as §1
[30] = AUC(0 to 24 hrs) in human at 250 mg, po administered for 8 days by LC-MS/MS analysis; type: ADME, organism-based; conditions: in vivo, time 8 day; procedure, shortened: as §1
[31] = AUC(0 to 6 hrs) in human at 100 mg, po BID administered for 8 days by LC-MS/MS analysis; type: ADME, organism-based; conditions: in vivo, time 8 day; procedure, shortened: as §1

Chain of Tyrosine-protein kinase Yes (P07947 whole entry): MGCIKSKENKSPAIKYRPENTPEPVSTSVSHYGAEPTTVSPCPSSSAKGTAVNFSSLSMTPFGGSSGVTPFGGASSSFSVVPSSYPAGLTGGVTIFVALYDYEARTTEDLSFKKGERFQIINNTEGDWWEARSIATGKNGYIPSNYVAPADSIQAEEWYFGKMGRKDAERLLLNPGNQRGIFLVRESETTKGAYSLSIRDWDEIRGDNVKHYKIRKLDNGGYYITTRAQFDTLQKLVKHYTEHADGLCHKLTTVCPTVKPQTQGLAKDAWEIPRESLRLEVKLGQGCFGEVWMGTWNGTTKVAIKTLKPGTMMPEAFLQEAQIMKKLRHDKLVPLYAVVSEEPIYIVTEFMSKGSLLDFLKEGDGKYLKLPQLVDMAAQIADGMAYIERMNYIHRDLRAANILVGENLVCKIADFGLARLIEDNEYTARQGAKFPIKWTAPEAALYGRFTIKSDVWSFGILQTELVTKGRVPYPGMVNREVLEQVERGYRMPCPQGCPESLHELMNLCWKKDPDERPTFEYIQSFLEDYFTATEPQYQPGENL
Chain of Tyrosine-protein kinase Lyn (P07948 whole entry): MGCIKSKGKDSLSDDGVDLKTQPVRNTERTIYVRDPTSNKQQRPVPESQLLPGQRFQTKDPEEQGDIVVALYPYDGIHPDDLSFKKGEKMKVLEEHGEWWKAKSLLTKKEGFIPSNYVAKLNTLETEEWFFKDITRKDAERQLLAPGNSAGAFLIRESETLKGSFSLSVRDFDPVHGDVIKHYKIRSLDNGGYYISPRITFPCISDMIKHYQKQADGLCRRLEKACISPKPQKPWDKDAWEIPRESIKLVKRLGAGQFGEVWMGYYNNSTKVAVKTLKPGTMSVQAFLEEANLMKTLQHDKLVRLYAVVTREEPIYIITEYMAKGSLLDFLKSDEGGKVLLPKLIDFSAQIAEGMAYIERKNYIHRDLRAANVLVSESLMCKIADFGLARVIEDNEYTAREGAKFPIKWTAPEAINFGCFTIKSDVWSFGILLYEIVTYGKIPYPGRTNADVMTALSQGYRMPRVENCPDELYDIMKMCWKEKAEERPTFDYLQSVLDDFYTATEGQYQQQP
Chain of Tyrosine-protein kinase BTK (Homo sapiens) (Q06187 whole entry): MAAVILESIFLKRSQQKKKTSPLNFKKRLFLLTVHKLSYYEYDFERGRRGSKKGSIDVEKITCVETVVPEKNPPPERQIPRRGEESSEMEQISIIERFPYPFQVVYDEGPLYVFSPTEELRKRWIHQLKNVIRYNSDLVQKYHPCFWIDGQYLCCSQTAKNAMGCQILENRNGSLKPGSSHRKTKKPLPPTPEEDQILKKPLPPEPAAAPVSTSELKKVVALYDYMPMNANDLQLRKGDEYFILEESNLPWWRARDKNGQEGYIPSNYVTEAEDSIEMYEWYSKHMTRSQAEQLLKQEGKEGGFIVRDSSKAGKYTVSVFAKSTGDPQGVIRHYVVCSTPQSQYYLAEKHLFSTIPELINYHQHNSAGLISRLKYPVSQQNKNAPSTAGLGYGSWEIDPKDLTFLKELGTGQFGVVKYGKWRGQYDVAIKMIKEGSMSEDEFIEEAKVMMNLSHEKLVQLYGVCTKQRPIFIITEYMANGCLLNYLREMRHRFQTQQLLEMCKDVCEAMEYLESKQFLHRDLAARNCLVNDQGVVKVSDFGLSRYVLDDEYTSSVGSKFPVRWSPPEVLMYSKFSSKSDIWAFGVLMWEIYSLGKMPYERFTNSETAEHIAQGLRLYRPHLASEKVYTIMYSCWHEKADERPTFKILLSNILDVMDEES

- k el at 192 h [1]: 0.000161 s⁻¹
- Vd/F [2]: 677 L
- Drug uptake [3]: Dose-Dependent Effect
- Vd/F [4]: 361 L
- Cmax [5]: 902 ng/mL
- Tmax [6]: 66 min
- CL/F [7]: 5200 mL/min
- CL/F [8]: 3550 mL/min
- IC50 [9]: > 1000 nM
- AUC at 192 h [10]: 926 ng·h/mL
- AUC at 192 h [11]: 1730 ng·h/mL
- AUC at 192 h [12]: 1990 ng·h/mL
- IC50 [13]: > 1000 nM
- k el at 192 h [14]: 0.000188 s⁻¹
- Cmax [15]: 827 ng/mL
- Tmax [16]: 48.6 min
- AUC(0-inf) [17]: 1870 ng·h/mL
- half-life [18]: 56.5 min
- half-life [19]: 67.8 min
- AUC at 192 h [20]: 603 ng·h/mL
- Tmax [21]: 38.4 min
- inhibition [22]: inactive
- Drug uptake [23]: Not Active
- k el at 192 h [24]: 0.000206 s⁻¹
- AUC at 192 h [25]: 1850 ng·h/mL
- Vd/F [26]: 308 L
- AUC at 192 h [27]: 1850 ng·h/mL
- AUC at 192 h [28]: 1160 ng·h/mL
- CL/F [29]: 2750 mL/min
- AUC at 192 h [30]: 2310 ng·h/mL
- AUC at 192 h [31]: 826 ng·h/mL
Structure (SMILES): CC#CC(=O)N1CCC[C@H]1c1nc(-c2ccc(C(=O)Nc3ccccn3)cc2)c2c(N)nccn12 [ACALABRUTINIB]
